Most compounds without a hit are left out; they make up all but 3% or so of the library.
SENP8 block-1: human SENP8 protease inhibitors, primary screen, biochemical, fluorescence, Nedd8 protein substrate, uHTS. inhibition, % at 20 µM. recombinant SENP8. hit rate 0.64% among 360,000. AID 602440, 2012; in the data active means inhibition mostly above about 40%, no sharp cut-off; inactive means mostly below about 27%
SENP8 block-2: SENP8 protease inhibitors, primary screen, biochemical, luminescence | Sentrin-specific protease 8 (Homo sapiens), Q96LD8 | purified SENP8, Z-RLRGG-aminoluciferin cleavage | inhibition, % at 10 µM | hit rate 1.2% among 330,000 | AID 2540, 2010; in the data active means inhibition above about 50%
SENP7 block: SENP7 protease inhibitors, primary screen, biochemical, luminescence, uHTS | Sentrin-specific protease 7 (Homo sapiens), Q9BQF6 | recombinant SENP7, Z-RLRGG-aminoluciferin luminescence, 40 min | inhibition, % at 5 µM | hit rate 1.5% among 330,000 | AID 434973, 2010;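 active means inhibition above about 50% at the single test dose, limit read from the data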
SENP6 inh: SENP6 protease inhibitors, primary screen, biochemical, luminescence, uHTS; Sentrin-specific protease 6 (Homo sapiens), Q9GZR1; Recombinant SENP6 catalytic domain, aminoluciferin luminescence; inhibition, % at 10 µM; hit rate 1.8% among 330,000; AID 2599, 2010;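 active means inhibition above about 50% at the single tested dose, limit read from the data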
UBC13 inh: UBC13 polyubiquitin chain formation inhibitors, primary screen, biochemical, TR-FRET, uHTS. Ubiquitin-conjugating enzyme E2 N (Homo sapiens), P61088. inhibition, % at 20 µM. hit rate 0.47% among 330,000. AID 485273, 2010; in the data active means inhibition above about 45%, passing the limit was not always enough; inconclusive means no clear call, values can overlap the other calls
Apaf-1 inh: inhibitors of human Apaf-1 apoptosome, primary screen, biochemical, DEVD-Rh110 fluorescence, uHTS | AID 489030, 2010 | reconstituted apoptosome caspase-3 activity | inhibition, % at 20 µM | Apoptotic protease-activating factor 1 (Homo sapiens), O14727 | hit rate 0.71% among 330,000; active means inhibition of at least 40% at 20 µM
Target sequence (O14727 whole entry, looked up): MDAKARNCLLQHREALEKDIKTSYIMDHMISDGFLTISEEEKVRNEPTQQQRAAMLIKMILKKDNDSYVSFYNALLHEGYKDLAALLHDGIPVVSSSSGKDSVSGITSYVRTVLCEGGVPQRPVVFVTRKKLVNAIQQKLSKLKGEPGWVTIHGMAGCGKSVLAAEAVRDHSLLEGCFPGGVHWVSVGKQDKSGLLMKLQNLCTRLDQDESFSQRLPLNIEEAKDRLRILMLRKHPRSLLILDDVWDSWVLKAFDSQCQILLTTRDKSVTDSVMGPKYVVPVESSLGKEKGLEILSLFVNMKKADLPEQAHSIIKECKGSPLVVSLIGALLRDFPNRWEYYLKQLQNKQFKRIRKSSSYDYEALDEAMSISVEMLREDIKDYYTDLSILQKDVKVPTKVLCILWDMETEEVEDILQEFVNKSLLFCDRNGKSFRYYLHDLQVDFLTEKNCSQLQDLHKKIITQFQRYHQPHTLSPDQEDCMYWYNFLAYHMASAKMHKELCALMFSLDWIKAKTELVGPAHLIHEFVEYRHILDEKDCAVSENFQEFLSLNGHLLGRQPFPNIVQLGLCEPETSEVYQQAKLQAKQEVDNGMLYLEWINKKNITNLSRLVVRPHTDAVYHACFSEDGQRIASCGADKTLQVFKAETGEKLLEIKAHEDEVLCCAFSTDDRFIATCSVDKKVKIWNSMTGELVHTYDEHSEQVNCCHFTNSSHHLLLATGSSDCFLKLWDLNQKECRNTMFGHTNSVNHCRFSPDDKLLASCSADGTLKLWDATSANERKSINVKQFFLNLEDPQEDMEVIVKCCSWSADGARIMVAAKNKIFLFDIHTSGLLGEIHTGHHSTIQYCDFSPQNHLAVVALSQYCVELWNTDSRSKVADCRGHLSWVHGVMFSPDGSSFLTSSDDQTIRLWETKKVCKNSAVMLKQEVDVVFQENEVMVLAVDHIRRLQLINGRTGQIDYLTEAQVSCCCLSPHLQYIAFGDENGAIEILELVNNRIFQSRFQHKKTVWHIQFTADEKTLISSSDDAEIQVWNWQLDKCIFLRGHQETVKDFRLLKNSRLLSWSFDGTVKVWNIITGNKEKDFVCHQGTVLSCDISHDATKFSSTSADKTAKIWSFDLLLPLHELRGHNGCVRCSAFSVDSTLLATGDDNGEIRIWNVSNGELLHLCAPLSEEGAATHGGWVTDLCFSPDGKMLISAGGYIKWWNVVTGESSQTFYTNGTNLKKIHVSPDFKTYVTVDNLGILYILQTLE
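Assay system: Apoptosome proteins | Medium: pH 7.5 Hepes buffer with CHAPS, BSA, DTT | Also added: Cytochrome c and DEVD-Rh110 substrate | Times: 30 min plus 50 min, RT | Detection: Rhodamine 110 fluorescence at Ex 480/Em 540 nm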
Casp3 UBC13 ctr: CASP3 inhibitor validation, counterassay for project on UBE2N polyubiquitination blockers, biochemical, one dose; Recombinant caspase-3, Caspase-Glo 3/7 luminescence, 60 min; inhibition, % at 20 µM; hit rate 4% among 1,400; shares compounds with UBC13 inh;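 active means mean inhibition across replicates above about 26%, limit read from the data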
UBC13 conf: UBC13 polyubiquitination inhibitors, single-point retest, confirmation, biochemical, TR-FRET, single concentration; shares compounds with UBC13 inh; AID 488859, 2010; hit rate 68% among 1,400; inhibition, % at 10 µM; in the data active means inhibition above about 45%; inconclusive means no clear call, values can overlap the other calls
Each line names hits and unclear results; the compound was inactive in the other large screens (follow-up assays come after a bar, where shown).

O=C(CCC1CCCCC1)NCCN1C2=NC[C@H](Cc3ccccc3)N2C[C@H]1Cc1ccc(O)cc1	UBC13 inh 65 | Casp3 UBC13 ctr inactive | UBC13 conf 60
NC1(C#Cc2ccc3oc(=O)c(-n4cc(C5(O)CCCCC5)nn4)cc3c2)CCCCC1	none
CC(C)CNC(=O)COC(=O)Cc1ccc(Cl)cc1	none
CCOC(=O)c1ccc(NC(=O)c2nc[nH]c2C(=O)N[C@@H](C)C(=O)OC(C)(C)C)cc1	UBC13 inh 58.0 | Casp3 UBC13 ctr inactive | UBC13 conf inactive
COc1cc(NC(=O)C2CC(=O)N(Cc3ccco3)C2)cc(OC)c1 (centres undefined)	none
Cc1ccc(C(=O)NCCCNCCCN(C)C)cn1	UBC13 inh 51.6 | Casp3 UBC13 ctr inactive | UBC13 conf inactive
O=C(NNC(=O)c1ccccc1F)c1cccs1	none
CCC[C@@H](CN1CCC[C@H]1CN1C(N)=NC[C@H]1C(C)C)N1C[C@@H]([C@H](C)CC)N(CCCC2CCCC2)C1=N	UBC13 inh 52.6 | Casp3 UBC13 ctr inactive | UBC13 conf inactive
CC1=C(C(=O)Nc2ccccc2)C(c2cccs2)NC(=O)N1 (centres undefined)	none
COc1ccc(NC(=O)c2nc[nH]c2C(=O)NCc2ccccc2)cc1	UBC13 inh 60.0 | Casp3 UBC13 ctr inactive | UBC13 conf inactive
C#CCOCCOCCOCCNc1nc(N2CCN(C(=O)CCCCCCCCCCNC(=O)[C@H](CCCCN)n3cc(CCCC(=O)O)nn3)CC2)nc(N2CCN(C(=O)CCCCCCCCCCNC(=O)[C@@H]([C@H](C)O)n3cc(C)nn3)CC2)n1	UBC13 inh 54 | Casp3 UBC13 ctr inactive | UBC13 conf inactive
Cc1ccc(C(=O)Nn2c(C)nc3ccccc3c2=O)cc1C	none
COc1ccc(Cn2c(SCC(=O)NCc3ccco3)nc3ccsc3c2=O)cc1	UBC13 inh 66.2 | Casp3 UBC13 ctr inactive | UBC13 conf 74.4
COC(=O)c1ccccc1NC(=O)Nc1c(C)n(C)n(-c2ccccc2)c1=O	none
CCSc1nnc(NC(=O)C2(C)Cc3ccccc3C(=O)O2)s1 (centres undefined)	none
Cc1ccc(C(=O)NCCN2C3=NC[C@H](C(C)C)N3C[C@H]2Cc2ccc(O)cc2)cc1Br	UBC13 inh 50 | Casp3 UBC13 ctr inactive | UBC13 conf inactive
CN(Cc1ccccc1)C(=O)COC(=O)c1cc(-c2ccc(Cl)s2)nc2ccccc12	UBC13 inh 51 | Casp3 UBC13 ctr inactive | UBC13 conf inconclusive
Cc1ccc(Cl)cc1NC(=O)c1ocnc1C	none
CCN1C(=O)c2cccc3c(NC(=O)c4ccc(S(=O)(=O)N(C)C)cc4)ccc1c23	UBC13 inh 62 | Casp3 UBC13 ctr inactive | UBC13 conf 76
Cc1ccc(S(=O)(=O)N(C)c2ccc(OC(=O)CN3C(=O)NC(C)(c4ccccc4)C3=O)cc2)cc1C (centres undefined)	none (no result: SENP8 block-2, SENP7 block, SENP6 inh, UBC13 inh, Apaf-1 inh)
CC(OC(=O)c1ccc(Cl)c(S(=O)(=O)Nc2ccc(F)cc2)c1)C(=O)NC(N)=O (centres undefined)	none
COc1ccc(-c2cc(C#N)nc(N3CCNCC3)n2)cc1	UBC13 inh 98 | Casp3 UBC13 ctr inactive | UBC13 conf 74
CCN(C(=O)c1c(C)cc(=O)oc1C)c1ccc2c(c1)OCO2	none
CCOC(=O)c1cc(-c2ccc(OC)cc2F)nc2c1c(C)nn2CCC#N	UBC13 inh 49 | Casp3 UBC13 ctr inactive | UBC13 conf inactive
CCN1CCN(c2ccc(NC(=O)c3cc(S(=O)(=O)N4CCCC4)ccc3Cl)cc2)CC1	none
O=C(CCCn1nnnc1CN1CCOCC1)N1CCC(c2ccc(F)cc2)C1 (centres undefined)	none
Cn1cccc1/C=C(/C#N)C(N)=S	none
CCC(=O)NC(C)c1cc(Cl)c2ccccc2c1O (centres undefined)	UBC13 inh 51 | Casp3 UBC13 ctr inactive | UBC13 conf inactive
NC(=S)N=Nc1c(O)n(CCCl)c2ccc(Cl)cc12	UBC13 inh 68 | Casp3 UBC13 ctr inactive | UBC13 conf 90
C#CCOCCOCCOCCNc1nc(N2CCN(C(=O)[C@H]([C@@H](C)CC)n3cc([C@@H](N)Cc4ccc(O)cc4)nn3)CC2)nc(N2CCN(C(=O)[C@H]([C@@H](C)CC)n3cc([C@@H](N)CC(C)C)nn3)CC2)n1	UBC13 inh 68.4 | Casp3 UBC13 ctr inactive | UBC13 conf inactive
COc1ccc(-c2cc(C#N)nc(N3CCN(C)CC3)n2)cc1	none
CCOC(=O)c1c(C)c(C(=O)NC2CCCCCC2)c(C)n1C	none (no result: SENP8 block-2, SENP7 block, SENP6 inh, UBC13 inh, Apaf-1 inh)
C#CCOCCOCCOCCNc1nc(N2CCN(C(=O)[C@H]([C@@H](C)CC)n3cc([C@@H](N)CO)nn3)CC2)nc(N2CCN(C(=O)[C@H](Cc3ccc(O)cc3)n3cc([C@@H](N)CC(C)C)nn3)CC2)n1	none
O=C1C2C3C=CC(C4CC34)C2C(=O)N1CCCCN1CCN(c2ccc(F)cc2)CC1 (centres undefined)	UBC13 inh 54.4 | Casp3 UBC13 ctr inactive | UBC13 conf inactive
CC(C)c1nnc(NC(=O)CCC(=O)Nc2ccccc2)s1	none
Cc1ccsc1/C=C1/C(=O)NN(c2ccccc2)C1=O	none
O=C(/C=C\c1ccco1)Nc1cc([N+](=O)[O-])ccc1F	none
Nc1nc(Cl)nc2ccc(Br)cc12	UBC13 inh 49.4 | Casp3 UBC13 ctr inactive | UBC13 conf inconclusive
CCC[C@@H](CN1CCC[C@H]1CN1C(N)=NC[C@H]1CC(C)C)N1C[C@@H]([C@H](C)CC)N(CCCC2CCCC2)C1=N	UBC13 inh 78.1, Apaf-1 inh 53.2 | Casp3 UBC13 ctr inactive | UBC13 conf 83.2

From PubChem BioAssay
